The source of these data is ChEMBL document CHEMBL1122955, “Synthesis and dihydropteridine reductase inhibitory effects of potential metabolites of the neurotoxin 1-methyl-4-phenyl-1,2,3,6-tetrahydropyridine” (J Med Chem, 1985).

As a reminder, the Ki is the equilibrium dissociation constant of an inhibitor or competing ligand from its target.

Each structure is given as a SMILES string.

Experiment [1] has as its target T1, Dihydropteridine reductase (Homo sapiens, UniProt P09417).
T1 sequence (P09417 whole entry): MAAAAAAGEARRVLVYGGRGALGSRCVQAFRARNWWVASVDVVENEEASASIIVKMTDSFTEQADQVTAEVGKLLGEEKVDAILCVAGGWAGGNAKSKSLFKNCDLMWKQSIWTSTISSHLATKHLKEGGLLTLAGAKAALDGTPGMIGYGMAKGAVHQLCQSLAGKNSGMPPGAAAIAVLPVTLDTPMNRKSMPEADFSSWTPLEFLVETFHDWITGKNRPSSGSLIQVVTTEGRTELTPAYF
In words: Inhibitory activity against human liver Dihydropteridine reductase (DHPR). The following applies: read-out: I50. Summed up:
(§1)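 DHPR from human liver (6 mU, 60 ng protein) or rat striatal synaptosomes (6.5 mU, 75 μg twice-washed P₂ protein), preincubated 10 min at 25 °C with at least six inhibitor concentrations. Residual activity measured with 50 μM qDMPH₂ and 50 μM NADH by decrease in NADH absorbance at 340 nm; I₅₀ = concentration giving 50% inhibition.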

Experiment [2] has as its target T2, Dihydropteridine reductase (Rattus norvegicus, UniProt P11348).
T2 sequence (P11348 whole entry): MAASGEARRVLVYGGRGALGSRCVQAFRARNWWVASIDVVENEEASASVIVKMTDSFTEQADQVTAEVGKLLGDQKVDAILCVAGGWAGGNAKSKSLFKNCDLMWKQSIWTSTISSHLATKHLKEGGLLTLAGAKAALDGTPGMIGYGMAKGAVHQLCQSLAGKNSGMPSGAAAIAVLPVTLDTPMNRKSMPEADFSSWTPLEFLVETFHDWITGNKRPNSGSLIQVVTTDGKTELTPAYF
In words: Inhibitory activity against rat striatal synaptosomes Dihydropteridine reductase (DHPR). Particulars: read-out: I50. Type of experiment: subcellular, Brain. A digest of the protocol:
as §1

In experiment [3] the target is T2, Dihydropteridine reductase. In words: Noncompetitive Inhibitory activity against rat striatal synaptosomal DHPR enzyme.
Experiment [4] has as its target T1, Dihydropteridine reductase. In words: Noncompetitive Iinhibitory activity against human liver DHPR enzyme.
Experiment [5] addresses T1, Dihydropteridine reductase. Description: Inhibitory activity against human liver Dihydropteridine reductase enzyme using 10 uM qBH2 and 50 uM NADH assays. The following applies: read-out: I50. A digest of the protocol:
(§2)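 Human liver or rat striatal synaptosomal DHPR, preincubated 10 min at 25 °C with inhibitor. Activity then assayed using natural substrate (6R)-dihydrobiopterin (qBH₂) at 10 μM with 50 μM NADH, followed as NADH absorbance decrease at 340 nm, to give 50% inhibitory concentrations.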

For experiment [6], the target named is T2, Dihydropteridine reductase. In words: Inhibitory activity against rat striatal synaptosomes […] using 10 uM qBH2 and 50 uM NADH assays. The following applies: read-out: I50. In kind it is subcellular, Brain. Summed up: as §2
The target in experiment [7] is T1, Dihydropteridine reductase. Description: Inhibitory activity against human liver Dihydropteridine reductase using 10 uM qBH2 and 50 uM NADH assays. The following applies: read-out: I50. Summed up: as §2

`COc1cc(C2=CCNCC2)ccc1O`: the IC50 in experiment [1] stood at 7.2 µM.
With `COc1cc(C2CCN(C)CC2)ccc1O`, the results for the IC50 in experiment [1] and in experiment [2] were 19 µM and 20 µM, respectively.
Taken in the same sequence, the figures for `COc1cc(C2=CCN(C)CC2)ccc1O` were 9.3 µM and 5.8 µM.
On to `C[n+]1ccc(-c2ccccc2)cc1` [listing 1 of 2 here], for which the IC50 amounted to 10000 µM in experiment [1] and 12000 µM in experiment [2].
Taken in the same sequence, the figures for `CN1CCC(c2ccccc2)CC1` were 23000 µM and 12000 µM.
On the same counts, the results for `COc1cc(C2=CCN(C(C)=O)CC2)ccc1O` are 5 µM and 91 µM.
On the same counts, the results for `CC(=O)N1CCC(c2ccc(O)c(O)c2)CC1` are 5.2 µM and 3.1 µM.
Turning to `C1=C(c2ccccc2)CCNC1`, the values for the IC50 in experiment [1] and in experiment [2] were 12000 µM and 6600 µM, respectively.
As to `CN1CCC(c2ccc(O)c(O)c2)CC1`, the Ki in experiment [3] came out at 74 µM. In addition, the values for the IC50 in experiment [1] and in experiment [2] were 42 µM and 60 µM, respectively.
For the molecule `C=CC[n+]1ccc(-c2ccccc2)cc1`, the figures for the IC50 in experiment [1] and in experiment [2] were 9400 µM and 7400 µM, respectively.
Taken in the same sequence, the figures for `CN1CC=C(c2ccc(Cl)cc2)CC1` were 2700 µM and 6400 µM.
Consider `C[n+]1ccc(-c2ccc(O)c(O)c2)cc1`, for which the Ki in experiment [3] is 1.9 µM. The IC50 is 0.63 µM in experiment [1] and 1.6 µM in experiment [2].
As for `Oc1ccc(C2=CCNCC2)cc1O`, the IC50 in experiment [1] is 3.6 µM; in experiment [2], 1.9 µM.
On the same counts, the results for `CC(=O)N1CC=C(c2ccc(O)c(O)c2)CC1` are 0.28 µM and 0.25 µM.
For the molecule `CN1CC=C(c2ccc(O)cc2)CC1`, the Ki in experiment [4] came out at 2.8 µM. Further, the values for the IC50 in experiment [1] and in experiment [2] were 3 µM and 2.6 µM, respectively.
Take `Oc1ccc(C2=CCNCC2)cc1`: the IC50 in experiment [1] was found to be 5.9 µM; in experiment [2], 3.4 µM.
Taken in the same sequence, the figures for `COc1ccc(-c2ccncc2)cc1OC` were 5300 µM and 2000 µM.
Taken in the same sequence, the figures for `Oc1ccc(-c2ccncc2)cc1O` were 0.38 µM and 0.28 µM.
On the same counts, the results for `Clc1ccc(C2=CCNCC2)cc1` are 3400 µM and 4000 µM.
`CN1CC=C(c2ccccc2)CC1`: the IC50 in experiment [5] was determined as 7200 µM; in experiment [6], 8400 µM; in experiment [1], 3000 µM; in experiment [2], 4600 µM.
`C[n+]1ccc(-c2ccccc2)cc1` [listing 2 of 2 here]: the IC50 came out at 5600 µM in experiment [1] and 3400 µM in experiment [2].
Taken in the same sequence, the figures for `Oc1ccc(C2CCNCC2)cc1O` were 44 µM and 38 µM.
With `CN1CC=C(c2ccc(O)c(O)c2)CC1`, the affinity in experiment [3] corresponds to a Ki of 3.3 µM. Moreover, the IC50 in experiment [7] was found to be 1.4 µM; in experiment [6], 1.2 µM; in experiment [1] it was 3.4 µM; in experiment [2] it was 2.5 µM.
`c1ccc(-c2ccncc2)cc1`: the IC50 in experiment [1] is 2400 µM; in experiment [2], 1900 µM.
On the same counts, the results for `COc1cc(C2CCN(C(C)=O)CC2)ccc1O` are 27 µM and 4.4 µM.
Taken in the same sequence, the figures for `COc1ccc(C2=CCN(C(C)=O)CC2)cc1OC` were 1100 µM and 2300 µM.
